The structures appear in SMILES notation.

For 2 molecules, fold change (FC) and inhibition results are on record in ChEMBL document CHEMBL5653631, “A Potent and Selective ULK1 Inhibitor Suppresses Autophagy and Sensitizes Cancer Cells to Nutrient Stress” (iScience, 2018).

For experiment [1], the target named is Protein-tyrosine kinase 6 (Homo sapiens) (UniProt Q13882). Kind of experiment: Inhibition of human recombinant BRK at 500 nM related to control ULK1.
The target in experiment [2] is Serine-protein kinase ATM (Homo sapiens) (UniProt Q13315). Kind of experiment: Inhibition of human recombinant ATM at 500 nM in presence of ATP by radiometric assay relative to control. Put shortly:
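Panel of 327 recombinant human kinases, each assayed in vitro by radiometric activity assay in duplicate at a single inhibitor concentration per compound, chosen with reference to its ULK1 inhibition. Activity remaining was expressed as percent of vehicle control, and percent inhibition was calculated as 100 minus percent activity remaining.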

For experiment [3], the target named is T1, cGMP-dependent protein kinase 2 (Homo sapiens) (UniProt Q13237).
T1 sequence (whole entry): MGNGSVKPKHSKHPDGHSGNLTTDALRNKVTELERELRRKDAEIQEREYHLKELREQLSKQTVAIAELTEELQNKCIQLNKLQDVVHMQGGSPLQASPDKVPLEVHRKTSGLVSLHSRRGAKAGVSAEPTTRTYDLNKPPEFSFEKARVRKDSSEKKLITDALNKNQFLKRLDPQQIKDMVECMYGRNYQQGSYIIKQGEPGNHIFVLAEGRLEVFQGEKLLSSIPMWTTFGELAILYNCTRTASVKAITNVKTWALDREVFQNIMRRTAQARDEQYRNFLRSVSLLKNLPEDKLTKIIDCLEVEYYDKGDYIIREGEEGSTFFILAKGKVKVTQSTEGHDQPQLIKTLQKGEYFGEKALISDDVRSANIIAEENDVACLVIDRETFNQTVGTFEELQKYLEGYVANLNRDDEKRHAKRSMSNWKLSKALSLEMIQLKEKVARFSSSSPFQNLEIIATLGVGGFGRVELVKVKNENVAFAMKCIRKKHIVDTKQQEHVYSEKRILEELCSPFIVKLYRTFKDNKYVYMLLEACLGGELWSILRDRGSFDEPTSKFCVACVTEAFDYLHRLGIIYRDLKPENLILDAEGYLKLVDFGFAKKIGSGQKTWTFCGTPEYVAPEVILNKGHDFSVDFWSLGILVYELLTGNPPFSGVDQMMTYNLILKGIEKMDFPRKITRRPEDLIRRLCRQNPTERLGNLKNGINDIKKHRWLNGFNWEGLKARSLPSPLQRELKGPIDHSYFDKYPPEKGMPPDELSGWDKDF
Kind of experiment: Inhibition of human recombinant PKG2 at 500 nM in presence of ATP by radiometric assay relative to control.

In experiment [4] the target is T1, cGMP-dependent protein kinase 2 (Homo sapiens). Kind of experiment: Inhibition of human recombinant PKG2 at 500 nM related to control ULK1.
In experiment [5] the target is Transcription initiation factor TFIID subunit 1-like (Homo sapiens) (UniProt Q8IZX4). Kind of experiment: Inhibition of human recombinant TAF1L at 15 nM in presence of ATP by radiometric assay relative to control.
Experiment [6] deals with Ephrin type-A receptor 7 (Homo sapiens) (UniProt Q15375). Kind of experiment: Inhibition of human recombinant EphA7 at 15 nM related to control ULK1.
The target in experiment [7] is Calcium/calmodulin-dependent protein kinase type II subunit gamma (Homo sapiens) (UniProt Q13555). Kind of experiment: Inhibition of human recombinant CaMK2g at 15 nM related to control ULK1.
Calcium/calmodulin-dependent protein kinase type II subunit gamma (Homo sapiens), sequence (Q13555 whole entry): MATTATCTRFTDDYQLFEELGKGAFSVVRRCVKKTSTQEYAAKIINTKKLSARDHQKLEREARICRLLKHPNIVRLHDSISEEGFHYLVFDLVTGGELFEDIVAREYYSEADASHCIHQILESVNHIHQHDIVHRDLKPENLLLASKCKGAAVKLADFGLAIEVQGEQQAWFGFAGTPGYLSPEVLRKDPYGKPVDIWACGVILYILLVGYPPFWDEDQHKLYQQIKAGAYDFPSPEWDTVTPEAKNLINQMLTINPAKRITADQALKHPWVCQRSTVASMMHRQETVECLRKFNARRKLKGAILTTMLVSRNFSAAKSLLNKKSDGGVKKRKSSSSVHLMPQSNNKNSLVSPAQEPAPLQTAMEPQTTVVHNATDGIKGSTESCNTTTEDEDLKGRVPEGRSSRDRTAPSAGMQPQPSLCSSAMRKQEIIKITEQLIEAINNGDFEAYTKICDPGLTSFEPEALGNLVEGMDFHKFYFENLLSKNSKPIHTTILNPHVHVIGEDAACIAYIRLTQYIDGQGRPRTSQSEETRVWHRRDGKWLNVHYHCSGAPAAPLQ
Experiment [8] addresses Vascular endothelial growth factor receptor 3 (Homo sapiens) (UniProt P35916). Kind of experiment: Inhibition of human recombinant FLT4 at 15 nM in presence of ATP by radiometric assay relative to control.
The target of experiment [9] is Calcium/calmodulin-dependent protein kinase kinase 1 (Homo sapiens) (UniProt Q8N5S9). Kind of experiment: Inhibition of human recombinant CaMKK1 at 15 nM in presence of ATP by radiometric assay relative to control.
Calcium/calmodulin-dependent protein kinase kinase 1 (Homo sapiens), sequence (Q8N5S9 whole entry, looked up): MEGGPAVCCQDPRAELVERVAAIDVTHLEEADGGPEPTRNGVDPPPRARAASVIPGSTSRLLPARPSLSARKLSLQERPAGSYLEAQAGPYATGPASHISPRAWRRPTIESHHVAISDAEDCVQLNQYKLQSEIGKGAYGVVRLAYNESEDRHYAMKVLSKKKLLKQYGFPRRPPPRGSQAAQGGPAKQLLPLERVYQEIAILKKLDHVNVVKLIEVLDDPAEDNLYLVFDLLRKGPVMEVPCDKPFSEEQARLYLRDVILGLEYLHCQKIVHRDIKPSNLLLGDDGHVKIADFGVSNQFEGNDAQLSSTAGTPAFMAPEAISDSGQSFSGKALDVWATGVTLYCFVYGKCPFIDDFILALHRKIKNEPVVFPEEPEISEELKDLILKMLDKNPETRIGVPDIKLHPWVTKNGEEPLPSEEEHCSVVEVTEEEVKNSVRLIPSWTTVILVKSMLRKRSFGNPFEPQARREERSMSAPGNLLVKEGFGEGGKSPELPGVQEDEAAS
Experiment [10] deals with T2, Mitogen-activated protein kinase kinase kinase 3 (Homo sapiens) (UniProt Q99759).
T2 sequence (whole entry): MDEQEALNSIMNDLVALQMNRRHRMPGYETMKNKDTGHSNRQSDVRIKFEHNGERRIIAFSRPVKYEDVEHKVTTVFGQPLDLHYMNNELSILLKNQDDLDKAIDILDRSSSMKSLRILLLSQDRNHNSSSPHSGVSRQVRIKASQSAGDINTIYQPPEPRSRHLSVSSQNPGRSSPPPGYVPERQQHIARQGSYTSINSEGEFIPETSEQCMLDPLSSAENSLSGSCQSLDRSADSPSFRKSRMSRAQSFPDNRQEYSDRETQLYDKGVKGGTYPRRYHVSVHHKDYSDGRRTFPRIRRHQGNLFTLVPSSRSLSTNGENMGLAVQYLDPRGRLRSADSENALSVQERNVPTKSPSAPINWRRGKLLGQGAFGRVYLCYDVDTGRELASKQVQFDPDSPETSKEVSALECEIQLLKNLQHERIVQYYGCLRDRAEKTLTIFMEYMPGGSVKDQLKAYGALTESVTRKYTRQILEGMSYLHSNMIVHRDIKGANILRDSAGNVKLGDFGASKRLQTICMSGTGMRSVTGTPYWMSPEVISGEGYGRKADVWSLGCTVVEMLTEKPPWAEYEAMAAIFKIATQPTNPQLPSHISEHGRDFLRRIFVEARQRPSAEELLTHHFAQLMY
Kind of experiment: Inhibition of human recombinant MAP3K3 at 15 nM in presence of ATP by radiometric assay relative to control.

The target of experiment [11] is Casein kinase II subunit alpha' (Homo sapiens) (UniProt P19784). Kind of experiment: Inhibition of human recombinant CK2a2 at 15 nM related to control ULK1.
Casein kinase II subunit alpha' (Homo sapiens), sequence (P19784 whole entry, looked up): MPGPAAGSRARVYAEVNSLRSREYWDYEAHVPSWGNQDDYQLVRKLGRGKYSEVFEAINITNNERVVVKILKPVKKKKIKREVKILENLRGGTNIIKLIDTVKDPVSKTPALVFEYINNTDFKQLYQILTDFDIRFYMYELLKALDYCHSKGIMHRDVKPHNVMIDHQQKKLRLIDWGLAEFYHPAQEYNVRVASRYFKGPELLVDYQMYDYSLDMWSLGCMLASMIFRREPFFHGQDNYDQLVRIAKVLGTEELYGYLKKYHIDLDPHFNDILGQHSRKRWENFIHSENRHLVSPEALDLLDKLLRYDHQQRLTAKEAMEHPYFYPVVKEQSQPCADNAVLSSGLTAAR

Serine-protein kinase ATM (Homo sapiens), sequence (Q13315 whole entry): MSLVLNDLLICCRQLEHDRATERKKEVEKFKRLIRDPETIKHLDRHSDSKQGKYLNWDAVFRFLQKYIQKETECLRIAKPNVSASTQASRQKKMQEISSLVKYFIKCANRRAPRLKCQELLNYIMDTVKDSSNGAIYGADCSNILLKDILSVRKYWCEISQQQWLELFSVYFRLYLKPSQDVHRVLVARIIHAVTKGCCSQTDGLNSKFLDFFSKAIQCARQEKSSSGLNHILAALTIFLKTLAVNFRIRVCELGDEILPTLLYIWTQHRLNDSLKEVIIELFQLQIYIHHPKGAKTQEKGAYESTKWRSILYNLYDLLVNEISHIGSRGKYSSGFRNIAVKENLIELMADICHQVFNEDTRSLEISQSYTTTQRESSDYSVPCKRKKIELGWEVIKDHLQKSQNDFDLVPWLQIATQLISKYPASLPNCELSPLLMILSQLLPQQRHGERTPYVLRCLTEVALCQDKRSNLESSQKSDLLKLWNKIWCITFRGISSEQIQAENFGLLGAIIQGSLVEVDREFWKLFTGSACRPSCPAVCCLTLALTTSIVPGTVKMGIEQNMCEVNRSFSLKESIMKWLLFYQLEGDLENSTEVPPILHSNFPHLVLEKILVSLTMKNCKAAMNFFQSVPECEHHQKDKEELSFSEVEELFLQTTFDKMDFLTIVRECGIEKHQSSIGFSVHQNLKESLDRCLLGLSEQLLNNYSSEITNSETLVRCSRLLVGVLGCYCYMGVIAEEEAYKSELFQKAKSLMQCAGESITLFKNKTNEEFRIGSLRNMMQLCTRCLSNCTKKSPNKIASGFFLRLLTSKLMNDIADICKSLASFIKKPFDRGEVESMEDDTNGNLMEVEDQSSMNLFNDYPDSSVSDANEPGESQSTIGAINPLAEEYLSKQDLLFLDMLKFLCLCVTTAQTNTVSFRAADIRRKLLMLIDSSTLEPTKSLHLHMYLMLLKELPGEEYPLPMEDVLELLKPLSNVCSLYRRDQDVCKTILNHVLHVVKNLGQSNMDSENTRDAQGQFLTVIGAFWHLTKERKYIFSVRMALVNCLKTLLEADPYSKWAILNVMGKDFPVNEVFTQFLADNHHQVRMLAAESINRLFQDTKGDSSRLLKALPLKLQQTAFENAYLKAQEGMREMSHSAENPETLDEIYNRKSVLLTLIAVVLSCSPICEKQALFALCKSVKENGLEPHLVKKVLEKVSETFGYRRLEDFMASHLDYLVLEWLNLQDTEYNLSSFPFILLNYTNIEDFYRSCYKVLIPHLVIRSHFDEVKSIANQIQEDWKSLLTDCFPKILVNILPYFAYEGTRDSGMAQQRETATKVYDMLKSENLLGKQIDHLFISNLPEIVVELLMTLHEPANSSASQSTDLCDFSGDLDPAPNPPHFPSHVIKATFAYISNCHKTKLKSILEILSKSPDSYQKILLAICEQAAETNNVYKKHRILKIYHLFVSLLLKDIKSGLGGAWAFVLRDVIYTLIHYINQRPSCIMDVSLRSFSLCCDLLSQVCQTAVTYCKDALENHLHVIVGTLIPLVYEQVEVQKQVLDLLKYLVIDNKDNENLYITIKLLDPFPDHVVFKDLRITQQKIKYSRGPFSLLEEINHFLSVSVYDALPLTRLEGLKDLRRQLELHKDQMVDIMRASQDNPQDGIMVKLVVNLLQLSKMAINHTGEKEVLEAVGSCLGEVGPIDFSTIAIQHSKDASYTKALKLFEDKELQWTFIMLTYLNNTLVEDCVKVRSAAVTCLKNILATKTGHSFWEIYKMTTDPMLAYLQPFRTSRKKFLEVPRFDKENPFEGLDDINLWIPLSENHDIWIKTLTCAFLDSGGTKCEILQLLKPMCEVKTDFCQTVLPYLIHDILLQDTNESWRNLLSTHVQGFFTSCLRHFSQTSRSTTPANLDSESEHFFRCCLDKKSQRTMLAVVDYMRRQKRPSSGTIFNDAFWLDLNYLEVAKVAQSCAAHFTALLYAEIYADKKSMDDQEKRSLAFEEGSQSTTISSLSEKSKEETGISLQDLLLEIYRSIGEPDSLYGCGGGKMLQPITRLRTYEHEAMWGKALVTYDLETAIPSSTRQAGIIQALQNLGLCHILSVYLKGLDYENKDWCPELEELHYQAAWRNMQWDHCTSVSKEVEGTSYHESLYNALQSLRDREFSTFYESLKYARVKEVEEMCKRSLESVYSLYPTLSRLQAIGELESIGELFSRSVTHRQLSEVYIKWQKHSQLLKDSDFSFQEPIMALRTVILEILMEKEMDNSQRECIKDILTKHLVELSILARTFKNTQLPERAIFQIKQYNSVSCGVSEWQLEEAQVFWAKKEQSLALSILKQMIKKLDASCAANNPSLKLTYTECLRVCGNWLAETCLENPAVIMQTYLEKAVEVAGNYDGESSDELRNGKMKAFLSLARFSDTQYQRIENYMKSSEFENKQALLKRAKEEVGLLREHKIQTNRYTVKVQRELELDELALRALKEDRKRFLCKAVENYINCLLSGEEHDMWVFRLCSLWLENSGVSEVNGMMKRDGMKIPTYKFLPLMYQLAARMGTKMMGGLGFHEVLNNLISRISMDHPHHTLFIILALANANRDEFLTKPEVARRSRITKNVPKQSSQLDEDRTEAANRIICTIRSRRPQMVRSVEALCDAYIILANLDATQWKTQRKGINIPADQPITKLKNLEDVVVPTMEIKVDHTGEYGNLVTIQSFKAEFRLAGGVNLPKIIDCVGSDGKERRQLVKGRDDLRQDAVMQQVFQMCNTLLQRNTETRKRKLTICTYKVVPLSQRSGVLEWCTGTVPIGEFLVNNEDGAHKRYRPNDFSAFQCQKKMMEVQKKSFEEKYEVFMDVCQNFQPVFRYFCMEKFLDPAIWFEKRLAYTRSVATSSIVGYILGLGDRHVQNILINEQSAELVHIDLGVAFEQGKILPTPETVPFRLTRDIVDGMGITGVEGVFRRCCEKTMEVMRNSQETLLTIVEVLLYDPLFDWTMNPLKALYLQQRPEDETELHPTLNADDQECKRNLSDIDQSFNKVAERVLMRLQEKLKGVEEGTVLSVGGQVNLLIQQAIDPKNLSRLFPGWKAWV
Protein-tyrosine kinase 6 (Homo sapiens), sequence (Q13882 whole entry, looked up): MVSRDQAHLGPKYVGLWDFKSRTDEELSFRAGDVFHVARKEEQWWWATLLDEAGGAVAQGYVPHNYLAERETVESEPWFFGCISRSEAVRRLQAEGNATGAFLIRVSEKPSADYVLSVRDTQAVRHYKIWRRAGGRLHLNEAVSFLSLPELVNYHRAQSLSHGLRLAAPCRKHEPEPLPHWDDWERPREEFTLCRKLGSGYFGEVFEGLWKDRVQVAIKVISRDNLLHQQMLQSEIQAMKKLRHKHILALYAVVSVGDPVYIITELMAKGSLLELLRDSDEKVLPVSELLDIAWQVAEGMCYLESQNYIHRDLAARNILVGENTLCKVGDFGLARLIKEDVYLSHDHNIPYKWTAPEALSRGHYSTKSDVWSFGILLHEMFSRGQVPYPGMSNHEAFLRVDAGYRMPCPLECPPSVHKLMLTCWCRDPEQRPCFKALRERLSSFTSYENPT

In the case of `CNC(=O)c1ccccc1Oc1nc(Nc2cc(OC)c(OC)c(OC)c2)ncc1Br`, the fold change (FC) in experiment [1] and in experiment [4] was 0.03 in each case. The inhibition in experiment [2] and in experiment [3] was 2% throughout.

For `CC(C)[C@H](NC(=O)c1cc(-c2cnn3cc(-c4ccc(OCCN5CCCCC5)cc4)cnc23)cs1)C(F)(F)F`, the inhibition in experiment [5] is 43%; in [8], 35%; in experiment [9], 0%; in experiment [10], 3%. The fold change (FC) amounted to 0 in experiment [6], 0.25 in experiment [7] and 0.06 in experiment [11].
